The record followed here is ChEMBL document CHEMBL4177578, “Synthesis, pharmacological activities and molecular docking studies of pyrazolyltriazoles as anti-bacterial and anti-inflammatory agents” (Bioorg Med Chem, 2017).

Values after ≈ are worked out from the molar mass of the structure shown. Active and inactive are the calls of the source. The calls are words filed in the database; no cut-off is given here.

What all share (type): functional
For assay [1], the system named is Micrococcus luteus. Nature of the assay: Antimicrobial activity against Micrococcus luteus at 1 mg/ml incubated for 20 to 30 mins followed by incubation for 24 hrs at 37 degC by agar plate method. The procedure, abridged: (§1)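 Agar well diffusion on nutrient agar. Plates swabbed with 60 µL inoculum; 8 mm wells loaded with 100 µL of compound at 1.0 mg/mL. Held 20–30 min at 4 °C for diffusion, then 24 h at 37 °C. Inhibition zone diameter read in mm. Triplicate.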

The test system of a further assay is Staphylococcus aureus. Nature of the assay: Antimicrobial activity against Staphylococcus aureus at 1 mg/ml incubated for 20 to 30 mins followed by incubation for 24 hrs at 37 degC by agar plate method. The procedure, abridged:
as §1

Assay [2] relates to Salmonella typhi. Nature of the assay: Antimicrobial activity against Salmonella typhi at 1 mg/ml incubated for 20 to 30 mins followed by incubation for 24 hrs at 37 degC by agar plate method. The following applies: for diameter of the inhibition zone (DIZ): Salmonella enterica subsp. enterica serovar Typhi. The method, boiled down:
(§2)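 Agar well diffusion on nutrient agar. Plates swabbed with 60 µL inoculum, 8 mm wells loaded with 100 µL sample at 1.0 mg/mL, streptomycin standard and control in separate wells. Plates held 20–30 min at 4 °C for diffusion, then 24 h at 37 °C. Zone diameter read in mm; triplicate.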

For assay [3], the system named is Salmonella paratyphi. Put plainly: Antimicrobial activity against Salmonella paratyphi at 1 mg/ml incubated for 20 to 30 mins followed by incubation for 24 hrs at 37 degC by agar plate method. Conditions: for diameter of the inhibition zone (DIZ): Salmonella enterica subsp. enterica serovar Paratyphi A. The procedure, abridged: as §2
Assay [4] concerns Micrococcus luteus. Put plainly: Antimicrobial activity against Micrococcus luteus incubated for 12 to 16 hrs by tube dilution method. The method, boiled down: (§3)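 Tube dilution, serial from 500 to 1.9 µg/mL, plus drug-free control tube. Each tube inoculated with 1 mL culture at OD 0.2, incubated 37 °C for 12–16 h. MIC is the lowest concentration with no growth by turbidity. MBC is found by plating each tube on nutrient agar: the lowest concentration at which all cells are killed.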

In assay [5] the test system is Micrococcus luteus. Put plainly: Antimicrobial activity against Micrococcus luteus incubated for 12 to 16 hrs followed by plating in nutrient agar by tube dilution method. The method, boiled down:
as §3

The subject of assay [6] is Salmonella typhi. Nature of the assay: Antimicrobial activity against Salmonella typhi incubated for 12 to 16 hrs by tube dilution method. Conditions: Salmonella enterica subsp. enterica serovar Typhi. The procedure, abridged: (§4)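 Broth tube dilution, two-fold serial dilutions from 500 to 1.9 µg/mL plus a drug-free control tube. Each tube inoculated with 1 mL culture at OD 0.2 (~McFarland standard), 37 °C for 12-16 h. Turbidity compared with the control tube. MIC is the lowest concentration giving complete growth inhibition.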

The subject of assay [7] is Salmonella typhi. Nature of the assay: Antimicrobial activity against Salmonella typhi incubated for 12 to 16 hrs followed by plating in nutrient agar by tube dilution method. Conditions: Salmonella enterica subsp. enterica serovar Typhi. The method, boiled down: (§5)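 After 12-16 h at 37 °C in tube dilution (500 to 1.9 µg/mL; 1 mL inoculum at OD 0.2), the culture from each tube was plated on nutrient agar. MBC is the concentration at which cells are completely killed.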

Assay [8] deals with Salmonella paratyphi. Put plainly: Antimicrobial activity against Salmonella paratyphi incubated for 12 to 16 hrs by tube dilution method. Conditions: Salmonella enterica subsp. enterica serovar Paratyphi A. The method, boiled down: as §4
Assay [9] has as its system Salmonella paratyphi. Nature of the assay: Antimicrobial activity against Salmonella paratyphi incubated for 12 to 16 hrs followed by plating in nutrient agar by tube dilution method. Conditions: Salmonella enterica subsp. enterica serovar Paratyphi A. The procedure, abridged:
as §5

Assay [10] can be described thus: Anti-inflammatory activity at 50 ug/ml using bovine serum albumin and egg albumin proteins incubated at 37 degC for 20 mins and then heated to 95 degC for 20 mins by UV-visible Spectrophotometry based protein denaturation method. The method, boiled down:
(§6)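 Albumin (bovine serum or egg) at 1% in 50 mM sodium phosphate buffer pH 6.4. Mixture is 0.1 ml test sample (1 mg/ml) plus 0.2 ml albumin, made to 5 ml with buffer. Held 37 °C for 20 min, then 95 °C for 20 min. Cooled to room temperature, turbidity read at 660 nm. % inhibition = (Abs control − Abs sample)/Abs control × 100. Triplicate, averaged.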

Assay [11] in a line: Anti-inflammatory activity at 100 ug/ml using bovine serum albumin and egg albumin proteins incubated at 37 degC for 20 mins and then heated to 95 degC for 20 mins by UV-visible Spectrophotometry based protein denaturation method. The procedure, abridged:
as §6

Assay [12] can be described thus: Anti-inflammatory activity using bovine serum albumin and egg albumin proteins incubated at 37 degC for 20 mins and then heated to 95 degC for 20 mins by UV-visible Spectrophotometry based protein denaturation method. The method, boiled down: as §6
For the next assay, the system named is U-937. Put plainly: Anti-inflammatory activity in human U937 cells assessed as inhibition of LPS-induced IL6 production at 10 uM pre-incubated for 1 hr before LPS stimulation for 24 hrs by ELISA method. The method, boiled down: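 Human U937 cells grown in RPMI1640 with 10% FBS at 37 °C, 5% CO2. Differentiated with PMA 30 ng/ml for 24 h. Test compounds added for 1 h, then LPS 1 µg/ml for 24 h. TNF-α and IL-6 in supernatant measured by ELISA. Three independent experiments.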

The mark [13] stands for this setting: Salmonella enterica, read-out: DIZ.

On to `COC(=O)c1nnn(Cc2cn(-c3ccccc3)nc2-c2ccccc2)c1C(=O)OC`, for which the “diameter of the inhibition zone (DIZ)” value in the assay on Micrococcus luteus [1], in the assay on Staphylococcus aureus, with Salmonella typhi [2] and with Salmonella paratyphi [3] was “inactive” each time. The MIC entry in the assay with Micrococcus luteus [4], in the assay with Salmonella typhi [6] and in the assay on Salmonella paratyphi [8] was “inactive” in each case. Further, the MBC entry in the assay on Micrococcus luteus [5], with Salmonella typhi [7] and in the assay with Salmonella paratyphi [9] was “inactive” in each case. The inhibition entry in assay [10] and in [11] was “inactive” each time. In addition, the IC50 result in assay [12] is “Not Active”.

In the case of `Cc1ccc(-n2cc(CN=[N+]=[N-])c(-c3ccccc3)n2)cc1`, the “diameter of the inhibition zone (DIZ)” value in the assay with Micrococcus luteus [1], in the assay on Staphylococcus aureus, in the assay with Salmonella typhi [2] and with Salmonella paratyphi [3] was “inactive” in each case. Also, the MIC result in the assay on Micrococcus luteus [4], in the assay with Salmonella typhi [6] and in the assay on Salmonella paratyphi [8] was “inactive” in each case. Also, the MBC result with Micrococcus luteus [5], with Salmonella typhi [7] and in the assay on Salmonella paratyphi [9] was “inactive” throughout. The inhibition entry in assay [10] and in assay [11] was “inactive” throughout. The IC50 entry in [12] is reported as “Not Active”.

On to `COc1ccc(-c2cn(Cc3cn(-c4ccccc4)nc3-c3ccccc3)nn2)c(C)c1`, for which the “diameter of the inhibition zone (DIZ)” value in the assay with Micrococcus luteus [1], with Staphylococcus aureus, in the assay with Salmonella typhi [2] and in the assay on Salmonella paratyphi [3] was “inactive” throughout. For the same molecule, the MIC result in the assay with Micrococcus luteus [4], in the assay on Salmonella typhi [6] and in the assay with Salmonella paratyphi [8] was “inactive” each time. Also, the MBC result with Micrococcus luteus [5], with Salmonella typhi [7] and in the assay with Salmonella paratyphi [9] was “inactive” each time. Further, the inhibition entry in assay [10] and in assay [11] was “inactive” each time. The IC50 result in [12] was “Not Active”.

For `Cc1ccc(-n2cc(CO)c(-c3ccccc3)n2)cc1`, the zone of inhibition at 1000 µg/mL in the assay on Salmonella typhi [2] (setting [13]) worked out at 17 mm; with Salmonella paratyphi [3] (setting [13]), 12.5 mm. For the same molecule, the inhibition in assay [10] was 40.5%; in assay [11], 68.1%. In assay [12], this molecule showed an IC50 of 73.42 µg/mL (≈ 278 µM). Also, the inhibition at 10 µM in the assay with U-937 turned out to be 23.8%.

With `Cc1ccc(-c2cn(Cc3cn(-c4ccccc4)nc3-c3ccccc3)nn2)cc1`, the “diameter of the inhibition zone (DIZ)” value in the assay on Micrococcus luteus [1], with Staphylococcus aureus, in the assay on Salmonella typhi [2] and in the assay with Salmonella paratyphi [3] was “inactive” in each case. The MIC result in the assay on Micrococcus luteus [4], in the assay on Salmonella typhi [6] and in the assay with Salmonella paratyphi [8] was “inactive” each time. In addition, the MBC result in the assay on Micrococcus luteus [5], with Salmonella typhi [7] and with Salmonella paratyphi [9] was “inactive” throughout. The inhibition result in [10] and in [11] was “inactive” each time. In addition, the IC50 entry in assay [12] is recorded as “Not Active”.

Take `COc1ccc(-c2cn(Cc3cn(-c4ccccc4)nc3-c3ccccc3)nn2)cc1`: the “diameter of the inhibition zone (DIZ)” value with Micrococcus luteus [1], in the assay on Staphylococcus aureus, in the assay with Salmonella typhi [2] and in the assay with Salmonella paratyphi [3] was “inactive” each time. Besides, the MIC result in the assay with Micrococcus luteus [4], in the assay on Salmonella typhi [6] and in the assay with Salmonella paratyphi [8] was “inactive” each time. Moreover, the MBC entry in the assay with Micrococcus luteus [5], with Salmonella typhi [7] and in the assay with Salmonella paratyphi [9] was “inactive” in each case. In addition, the inhibition result in [10] and in [11] was “inactive” each time. The IC50 entry in [12] is on record as “Not Active”.

On to `Nc1ccc(-c2cn(Cc3cn(-c4ccccc4)nc3-c3ccccc3)nn2)cc1`, for which the “diameter of the inhibition zone (DIZ)” value in the assay with Micrococcus luteus [1], in the assay with Staphylococcus aureus, in the assay with Salmonella typhi [2] and in the assay with Salmonella paratyphi [3] was “inactive” each time. Moreover, the MIC entry in the assay with Micrococcus luteus [4], in the assay with Salmonella typhi [6] and with Salmonella paratyphi [8] was “inactive” throughout. Moreover, the MBC entry in the assay on Micrococcus luteus [5], in the assay with Salmonella typhi [7] and in the assay with Salmonella paratyphi [9] was “inactive” in each case. The inhibition result in [10] and in assay [11] was “inactive” throughout. In addition, the IC50 result in assay [12] is listed as “Not Active”.

For the molecule `[N-]=[N+]=NCc1cn(-c2ccccc2)nc1-c1ccc(Cl)cc1`, the “diameter of the inhibition zone (DIZ)” value with Micrococcus luteus [1], with Staphylococcus aureus, in the assay on Salmonella typhi [2] and in the assay on Salmonella paratyphi [3] was “inactive” each time. The MIC result in the assay on Micrococcus luteus [4], with Salmonella typhi [6] and with Salmonella paratyphi [8] was “inactive” throughout. Besides, the MBC result in the assay on Micrococcus luteus [5], in the assay on Salmonella typhi [7] and with Salmonella paratyphi [9] was “inactive” in each case. Also, the inhibition result in assay [10] and in [11] was “inactive” in each case. In [12], the IC50 entry is reported as “Not Active”.

As for `[N-]=[N+]=NCc1cn(-c2ccccc2)nc1-c1ccc(Cl)cc1Cl`, the “diameter of the inhibition zone (DIZ)” value with Micrococcus luteus [1], with Staphylococcus aureus, with Salmonella typhi [2] and in the assay with Salmonella paratyphi [3] was “inactive” each time. Moreover, the MIC entry in the assay with Micrococcus luteus [4], in the assay on Salmonella typhi [6] and in the assay with Salmonella paratyphi [8] was “inactive” each time. For the same molecule, the MBC entry with Micrococcus luteus [5], in the assay on Salmonella typhi [7] and with Salmonella paratyphi [9] was “inactive” in each case. The inhibition result in assay [10] and in [11] was “inactive” throughout. Also, the IC50 entry in assay [12] is “Not Active”.

Turning to `Cc1ccc(-n2cc(Cn3cc(-c4ccccc4)nn3)c(-c3ccccc3)n2)cc1`, the “diameter of the inhibition zone (DIZ)” value with Micrococcus luteus [1], with Staphylococcus aureus, in the assay with Salmonella typhi [2] and with Salmonella paratyphi [3] was “inactive” in each case. Moreover, the MIC entry in the assay on Micrococcus luteus [4], with Salmonella typhi [6] and in the assay with Salmonella paratyphi [8] was “inactive” in each case. Moreover, the MBC entry with Micrococcus luteus [5], in the assay on Salmonella typhi [7] and in the assay on Salmonella paratyphi [9] was “inactive” throughout. In addition, the inhibition result in assay [10] and in assay [11] was “inactive” each time. The IC50 entry in assay [12] is recorded as “Not Active”.

Consider `FC(F)(F)c1ccccc1-c1cn(Cc2cn(-c3ccccc3)nc2-c2ccccc2)nn1`, for which the “diameter of the inhibition zone (DIZ)” value in the assay with Micrococcus luteus [1], in the assay with Staphylococcus aureus, in the assay on Salmonella typhi [2] and in the assay with Salmonella paratyphi [3] was “inactive” throughout. Besides, the MIC result with Micrococcus luteus [4], in the assay on Salmonella typhi [6] and with Salmonella paratyphi [8] was “inactive” throughout. The MBC result with Micrococcus luteus [5], in the assay on Salmonella typhi [7] and in the assay with Salmonella paratyphi [9] was “inactive” each time. Also, the inhibition entry in assay [10] and in [11] was “inactive” each time. In assay [12], the IC50 result was “Not Active”.
